Activity calls are given as the source filed them. No cut-off for these calls is given here.
Columns and labels:
HUVEC [1] = experiment: Suppression of apoptosis in HUVEC cells at 25 uM by MTT assay; type: functional, cell-based; conditions: Homo sapiens
Procedure, shortened: (§1)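 Sub-confluent HUVECs, passages 10–20, were washed and cultured in M199 without serum and FGF-2. They were treated at 5, 10, 20, 25, 50 and 100 µM (DMSO vehicle at a non-toxic final level). Viability was measured by MTT at 24 and 48 h against deprived control and full-medium normal cells; n = 3.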

HUVEC [2] = experiment: Induction of apoptosis in HUVEC cells at 50 uM by MTT assay; type: functional, cell-based; conditions: Homo sapiens; procedure, shortened: as §1
HUVEC [3] = experiment: Induction of apoptosis in HUVEC cells at 100 uM by MTT assay; type: functional, cell-based; conditions: Homo sapiens; procedure, shortened: as §1
HUVEC [4] = experiment: Increase in cell viability of HUVEC cells at 25 uM; type: functional, cell-based; conditions: Homo sapiens; procedure, shortened: as §1
HUVEC [5] = experiment: Inhibition of nuclear DNA condensation in HUVEC cells at 25 uM after 24 hrs by acridine orange staining assay; type: functional, cell-based; conditions: Homo sapiens
Procedure, shortened: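 Serum/FGF-2-deprived HUVECs were treated with 25 µM for 24 h, then stained with acridine orange for 5 min. Nuclear condensation and fragmentation were examined by laser scanning confocal microscopy.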

HUVEC [6] = experiment: Inhibition of DNA fragmentation in HUVEC cells at 25 uM after 24 hrs by TUNEL assay; type: functional, cell-based; conditions: Homo sapiens
Procedure, shortened: (§2)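 TUNEL staining was done on HUVECs deprived of serum and FGF-2 (basal M199) and treated with 25 µM for 24 h. Apoptotic cells were quantified as a percentage from fluorescent micrographs, relative to deprived control and to cells in M199 with 20% FBS plus 70 ng/mL FGF-2.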

HUVEC [7] = experiment: Reduction of serum and FGF2 deprivation-induced apoptosis in HUVEC cells at 25 uM after 24 hrs; type: functional, Homo sapiens; parameters: scale not given: the % may be the effect or the level left; procedure, shortened: as §2
HUVEC [8] = experiment: Decrease in integrin beta4 level in HUVEC cells at 25 uM after 12 hrs in absence of serum and FGF2; type: functional, Homo sapiens
Procedure, shortened: (§3)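 HUVECs, passages 10–20, grown to sub-confluence, washed and switched to basal M199 without FBS and FGF-2; 25 µM in DMSO for 12, 24 or 48 h. Comparators were cells kept in M199 with 20% FBS plus 70 ng/mL FGF-2 and cells in basal medium alone. Immunofluorescence used rabbit anti-human integrin β4 and FITC-IgG secondary, read by laser scanning confocal microscopy as relative fluorescence intensity; n = 3.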

HUVEC [9] = experiment: Decrease in integrin beta4 level in HUVEC cells at 25 uM after 24 hrs in absence of serum and FGF2; type: functional, Homo sapiens; procedure, shortened: as §3
HUVEC [10] = experiment: Decrease in integrin beta4 level in HUVEC cells at 25 uM after 48 hrs in absence of serum and FGF2; type: functional, Homo sapiens; procedure, shortened: as §3
HUVEC [11] = experiment: Decrease in serum and FGF2 deprivation-induced intracellular ROS level in HUVEC cells; type: functional, cell-based; conditions: Homo sapiens
Procedure, shortened: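 Intracellular ROS measured with the DCHF probe, which oxidises to fluorescent DCF. Cells were HUVECs in basal M199 lacking serum and FGF-2, exposed to 25 µM for 12, 24 and 48 h. Fluorescence was imaged by laser scanning confocal microscopy and expressed as relative DCF intensity per cell in the scanned area; n = 3.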

HUVEC [12] = experiment: Decrease in serum and FGF2 deprivation-induced p53 level in HUVEC cells; type: functional, cell-based; conditions: Homo sapiens
Procedure, shortened: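 Serum/FGF-2-deprived HUVECs (basal M199) received 25 µM for 12, 24 and 48 h. Comparators were cells in M199 with 20% FBS and 70 ng/mL FGF-2 and untreated deprived cells. p53 was detected by immunofluorescence with rabbit anti-human p53 and FITC-IgG secondary, semiquantified as relative intensity by confocal microscopy; n = 3.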

## CCOC(=O)c1c(-c2ccccc2Cl)nn(-c2ccccc2)c1C
HUVEC [1]
  Activity: Active
HUVEC [2]
  Activity: Active
HUVEC [3]
  Activity: Active
HUVEC [4]
  Activity: Active
HUVEC [5]
  Activity: Active
HUVEC [6]
  Activity: Active
HUVEC [7]
  Activity: 19.16%
HUVEC [8]
  Flu intensity: 6.307
HUVEC [9]
  Flu intensity: 9.083
HUVEC [10]
  Flu intensity: 13.14
HUVEC [11]
  Activity: Active
HUVEC [12]
  Activity: Active

Source: ChEMBL document CHEMBL1157183, “Synthesis and discovery of a novel pyrazole derivative as an inhibitor of apoptosis through modulating integrin beta4, ROS, and p53 levels in vascular endothelial cells” (2008)
